The source of these data is ChEMBL document CHEMBL1140312, “Synthesis and biological evaluation of geminal disulfones as HIV-1 integrase inhibitors” (J Med Chem, 2005).

Bounds are passed on as bounds.

In assay [1] the target is T1, Human immunodeficiency virus type 1 integrase (Human immunodeficiency virus 1, UniProt Q7ZJM1). Description: Inhibitory concentration against 3'processing of HIV-1 Integrase.
The subject of assay [2] is HeLa. Description: Cytotoxicity for HeLa H1-JC.37 cells using MTS assay. The class given is functional, cell-based. Particulars: Homo sapiens. An outline of the steps:
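HeLa H1-JC.37 cell proliferation measured by MTS assay under manufacturer's recommended conditions. Data plotted as percentage of no-drug control against inhibitor concentration; IC50 for 50% inhibition of proliferation taken from best-fit line of linear portion of plot; at least two separate experiments.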
A general note: Tetrazolium assays rely on reduction of a dye to a coloured formazan, in cell work by metabolically active cells.

Assay [3] deals with T1, Human immunodeficiency virus type 1 integrase. As to the kind of experiment: Inhibitory concentration against integration of HIV-1 Integrase.
Assay [4] relates to HeLa. Description: Ratio of cytotoxicity for HeLa H1-JC.37 cells (IC50) to antiviral activity against HIV-1 (EC50). The class given is functional, Homo sapiens. In a few lines: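 Ratio of cytotoxic IC50 to antiviral EC50 in HeLa H1-JC.37 cells (HeLa CD4 expressing CCR5). EC50 came from an HIV-1 focal infectivity assay: mAb 22-6 (1/800) immunostaining, foci counted at 30× to 100×, best-fit linear portion of % no-drug control foci versus concentration, at least three experiments. IC50 came from an MTS proliferation assay, same fitting, at least two experiments.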

Assay [5] relates to HeLa. Description: Antiviral activity against human immuno deficiency virus type 1 in HeLa H1-JC.37 cells. The class given is functional, cell-based. In a few lines: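 HIV-1 focal infectivity assay in HeLa H1-JC.37 indicator cells (HeLa CD4 expressing human CCR5, naturally CXCR4). Foci immunostained with monoclonal antibody 22-6 at 1/800 and counted under a dissecting microscope at 30× to 100×. Plotted as percentage of no-drug control foci against inhibitor concentration; EC50 from best-fit line of linear portion; at least three separate experiments.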

T1 sequence (Q7ZJM1 whole entry): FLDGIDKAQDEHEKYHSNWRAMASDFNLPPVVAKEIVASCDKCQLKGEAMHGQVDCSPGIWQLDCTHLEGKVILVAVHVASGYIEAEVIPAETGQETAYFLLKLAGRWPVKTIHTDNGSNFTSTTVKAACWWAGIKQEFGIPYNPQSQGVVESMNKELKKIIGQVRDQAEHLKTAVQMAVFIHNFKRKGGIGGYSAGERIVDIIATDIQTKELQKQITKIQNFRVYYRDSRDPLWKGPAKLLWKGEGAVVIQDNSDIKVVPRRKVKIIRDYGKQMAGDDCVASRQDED

For `COc1cc(/C=C/S(=O)(=O)CS(=O)(=O)/C=C/c2cc(O)c(O)c(OC)c2)cc(O)c1O`, the IC50 – broadly, the midpoint of a concentration-inhibition curve – in assay [1] is 50 µM; with HeLa [2], 29 µM; in assay [3], 50 µM. Moreover, the Selectivity index in the assay with HeLa [4] stood at 22. Besides, the EC50 (in general, the midpoint of the concentration-response curve) in the assay on HeLa [5] turned out to be 1.3 µM.

As to `O=S(=O)(/C=C/c1cc(O)c(O)c(O)c1)CS(=O)(=O)/C=C/c1cc(O)c(O)c(O)c1`, the IC50 in assay [1] stood at 1.8 µM; in the assay with HeLa [2] it was 169 µM; in assay [3] it was 0.9 µM. In addition, the Selectivity index with HeLa [4] was 563. For the same molecule, in the assay with HeLa [5], the EC50 was 0.3 µM.

`O=S(=O)(/C=C/c1ccc(O)c(O)c1)CS(=O)(=O)/C=C/c1ccc(O)c(O)c1`: the IC50 in assay [1] amounted to 4 µM; in the assay on HeLa [2], 187 µM; in assay [3] it was 5 µM. In addition, the Selectivity index in the assay on HeLa [4] came out at 78. Moreover, the EC50 in the assay with HeLa [5] was 2.4 µM.

With `COc1cc(/C=C/S(=O)(=O)CS(=O)(=O)/C=C/c2ccccc2)cc(O)c1O`, the results for the IC50 (in assay [1]; with HeLa [2]; in assay [3]) were 80 µM, 19 µM and 80 µM, respectively. In addition, the Selectivity index with HeLa [4] worked out at 4.3. The molecule further showed an EC50 with HeLa [5] of 4.5 µM.

Consider `COc1cc(/C=C/S(=O)(=O)CS(=O)(=O)/C=C/c2ccc(C(C)=O)c(OC)c2)ccc1C(C)=O`, for which the IC50 in assay [1] and in assay [3] was > 1000 µM each time.

As for `O=C(O)C(=O)CC(=O)c1cc(OCc2ccccc2)cc(OCc2ccccc2)c1`, the IC50 in assay [1] is > 1000 µM. The molecule further had an EC50 with HeLa [5] of 0.78 µM.

As to `O=S(=O)(/C=C/c1ccc(OCc2ccccc2)c(OCc2ccccc2)c1)CS(=O)(=O)/C=C/c1ccc(OCc2ccccc2)c(OCc2ccccc2)c1`, the IC50 in assay [1] and in assay [3] was 700 µM throughout.
